Active and inactive are the calls of the source. No cut-off for these calls is given here.
Columns and labels:
A549 = assay: Antiproliferative activity against human A549 cells assessed as growth inhibition after 48 hrs by SRB assay; details: A549, 48 h
MCF7 = assay: Antiproliferative activity against human MCF7 cells assessed as growth inhibition after 48 hrs by SRB assay; details: MCF7, 48 h
DU-145 [1] = assay: Antiproliferative activity against human DU145 cells assessed as growth inhibition after 48 hrs by SRB assay; details: DU-145, 48 h
DU-145 [2] = assay: Induction of apoptosis in human DU145 cells assessed as mitochondrial membrane potential drop measured as early apoptotic cells at 2 uM after 48 hrs using JC-1 staining-based flow cytometry (reference value: 9.1%); format: functional
DU-145 [3] = assay: Induction of apoptosis in human DU145 cells assessed as mitochondrial membrane potential drop measured as necrotic cells at 1 uM after 48 hrs using JC-1 staining-based flow cytometry (reference value: 0%); format: functional
DU-145 [4] = assay: Induction of apoptosis in human DU145 cells assessed as mitochondrial membrane potential drop measured as late apoptotic cells at 2 uM after 48 hrs using JC-1 staining-based flow cytometry (reference value: 90.9%); format: functional
DU-145 [5] = assay: Cell cycle arrest in human DU145 cells assessed as cells accumulation at SubG1 phase at 2 uM after 48 hrs by propidium iodide staining-based flow cytometric analysis (reference value: 3.52%); format: functional
DU-145 [6] = assay: Induction of apoptosis in human DU145 cells assessed as mitochondrial membrane potential drop measured as late apoptotic cells at 1 uM after 48 hrs using JC-1 staining-based flow cytometry (reference value: 90.9%); format: functional
DU-145 [7] = assay: Cell cycle arrest in human DU145 cells assessed as cells accumulation at G2/M phase at 1 uM after 48 hrs by propidium iodide staining-based flow cytometric analysis (reference value: 6.81%); format: functional
DU-145 [8] = assay: Induction of apoptosis in human DU145 cells assessed as increase in caspase 3 activation at 2 uM after 48 hrs by ELISA; format: functional
Summary of the method: (§1)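 DU-145 cells were treated at 1 or 2 µM for 48 h, pelleted and PBS-washed. Pellets were lysed 15 min and centrifuged at 20,000 rpm for 15 min. Caspase-3 activity in the supernatant was measured by a colorimetric ELISA-based kit per the manufacturer. Activity is expressed as fold over untreated control, mean ± SD of two experiments in triplicate.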

DU-145 [9] = assay: Cell cycle arrest in human DU145 cells assessed as cells accumulation at SubG1 phase at 1 uM after 48 hrs by propidium iodide staining-based flow cytometric analysis (reference value: 3.52%); format: functional
DU-145 [10] = assay: Cell cycle arrest in human DU145 cells assessed as cells accumulation at S phase at 2 uM after 48 hrs by propidium iodide staining-based flow cytometric analysis (reference value: 4.18%); format: functional
DU-145 [11] = assay: Induction of apoptosis in human DU145 cells assessed as viable cells at 2 uM after 48 hrs by annexin V-FITC/propidium iodide staining-based flow cytometric analysis (reference value: 97.12%); format: functional; details: DU-145, 48 h, read-out: Activity
DU-145 [12] = assay: Cell cycle arrest in human DU145 cells assessed as cells accumulation at G0/G1 phase at 1 uM after 48 hrs by propidium iodide staining-based flow cytometric analysis (reference value: 84.75%); format: functional
DU-145 [13] = assay: Induction of apoptosis in human DU145 cells assessed as late apoptotic cells at 1 uM after 48 hrs by annexin V-FITC/propidium iodide staining-based flow cytometric analysis (reference value: 1.96%); format: functional
DU-145 [14] = assay: Induction of apoptosis in human DU145 cells assessed as mitochondrial membrane potential drop measured as early apoptotic cells at 1 uM after 48 hrs using JC-1 staining-based flow cytometry (reference value: 9.1%); format: functional
DU-145 [15] = assay: Cell cycle arrest in human DU145 cells assessed as cells accumulation at G0/G1 phase at 2 uM after 48 hrs by propidium iodide staining-based flow cytometric analysis (reference value: 84.75%); format: functional
DU-145 [16] = assay: Cell cycle arrest in human DU145 cells assessed as cells accumulation at S phase at 1 uM after 48 hrs by propidium iodide staining-based flow cytometric analysis (reference value: 4.18%); format: functional
DU-145 [17] = assay: Induction of apoptosis in human DU145 cells assessed as reduction in mitochondrial membrane potential at 2 uM after 48 hrs using JC-1 staining-based flow cytometry; format: functional, cell-based
DU-145 [18] = assay: Induction of apoptosis in human DU145 cells assessed as late apoptotic cells at 2 uM after 48 hrs by annexin V-FITC/propidium iodide staining-based flow cytometric analysis (reference value: 1.96%); format: functional
DU-145 [19] = assay: Cell cycle arrest in human DU145 cells assessed as cells accumulation at G2/M phase at 2 uM after 48 hrs by propidium iodide staining-based flow cytometric analysis (reference value: 6.81%); format: functional
DU-145 [20] = assay: Induction of apoptosis in human DU145 cells assessed as necrotic cells at 1 uM after 48 hrs by annexin V-FITC/propidium iodide staining-based flow cytometric analysis (reference value: 0.22%); format: functional
DU-145 [21] = assay: Induction of apoptosis in human DU145 cells assessed as increase in caspase 3 activation at 1 uM after 48 hrs by ELISA; format: functional
Summary of the method: as §1

Tubulin = assay: Inhibition of tubulin polymerization (unknown origin) after 1 hr by fluorescence analysis; format: protein-complex assay, Homo sapiens
Summary of the method: (§2)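 Fluorescence-reporter tubulin polymerization kit. Tubulin (3 mg/mL) in PEM buffer with 1 mM GTP, with or without compound (3 µM, or 2.5–15 µM for IC50). Fluorescence (ex 360 / em 420 nm) was followed for 1 h at 37 °C. IC50 is the concentration giving 50% inhibition of assembly versus control. Data are mean ± SD of two experiments in triplicate, with E7010 as positive control.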

DU-145 [22] = assay: Induction of apoptosis in human DU145 cells assessed as mitochondrial membrane potential drop measured as viable cells at 1 uM after 48 hrs using JC-1 staining-based flow cytometry (reference value: 0%); format: functional
Tubulin (Homo sapiens) [23] = target: T1, Tubulin (Homo sapiens) (UniProt P68371+Q9H4B7+P0DPH7+P68366+Q13509+Q71U36+P04350+Q3ZCM7+P07437+P68363+Q9BQE3+Q6PEY2+Q13885+Q9BVA1+Q9BUF5); assay: Displacement of colchicine from tubulin (unknown origin) at 5 to 25 uM after 60 mins by competitive binding assay; format: protein-complex assay
Summary of the method: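 Compound (5, 10, 15, 20, 25 µM) was co-incubated with 4 µM colchicine and 3 µM tubulin in 30 mM Tris buffer for 60 min at 37 °C. Tubulin–colchicine fluorescence was read at ex 350 / em 435 nm. Buffer blank was subtracted and values were normalized to DMSO control (F/F0). Nocodazole or E7010 served as positive control and taxol as negative control.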

DU-145 [24] = assay: Induction of apoptosis in human DU145 cells assessed as induction of DNA fragmentation at 1 uM after 48 hrs by agarose gel electrophoresis; format: functional, cell-based
Summary of the method: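 DU-145 cells (1×10^6, six-well) were seeded 24 h, then treated at 1 µM for 48 h. Lysates were digested with SDS/RNase A for 2 h at 56 °C, then proteinase K for 2 h at 37 °C. DNA was precipitated with ammonium acetate and ethanol at −80 °C, dissolved in TE, and resolved on 2% agarose against a 100 bp marker.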

Tubulin (Homo sapiens) [25] = target: T1, Tubulin (Homo sapiens); assay: Inhibition of tubulin polymerization (unknown origin) at 3 uM after 1 hr by fluorescence analysis; format: protein-complex assay
Summary of the method: as §2

DU-145 [26] = assay: Induction of apoptosis in human DU145 cells assessed as viable cells at 1 uM after 48 hrs by annexin V-FITC/propidium iodide staining-based flow cytometric analysis (reference value: 97.12%); format: functional; details: DU-145, 48 h, read-out: Activity
DU-145 [27] = assay: Induction of apoptosis in human DU145 cells assessed as necrotic cells at 2 uM after 48 hrs by annexin V-FITC/propidium iodide staining-based flow cytometric analysis (reference value: 0.22%); format: functional
DU-145 [28] = assay: Induction of apoptosis in human DU145 cells assessed as mitochondrial membrane potential drop measured as necrotic cells at 2 uM after 48 hrs using JC-1 staining-based flow cytometry (reference value: 0%); format: functional
DU-145 [29] = assay: Induction of apoptosis in human DU145 cells assessed as early apoptotic cells at 2 uM after 48 hrs by annexin V-FITC/propidium iodide staining-based flow cytometric analysis (reference value: 0.71%); format: functional
DU-145 [30] = assay: Induction of apoptosis in human DU145 cells assessed as mitochondrial membrane potential drop measured as viable cells at 2 uM after 48 hrs using JC-1 staining-based flow cytometry (reference value: 0%); format: functional
DU-145 [31] = assay: Induction of apoptosis in human DU145 cells assessed as early apoptotic cells at 1 uM after 48 hrs by annexin V-FITC/propidium iodide staining-based flow cytometric analysis (reference value: 0.71%); format: functional

## COc1ccc(Nc2ncccc2C(=O)Nc2cccnc2Nc2ccc(Cl)cc2)cc1
A549
  GI50: > 100 µM
MCF7
  GI50: 28.8 µM
DU-145 [1]
  GI50: 16.6 µM

## O=C(Nc1cccnc1Nc1ccc(F)cc1)c1cccnc1Nc1cc(C(F)(F)F)cc(C(F)(F)F)c1
DU-145 [2]
  Activity: 32.6%
DU-145 [3]
  Activity: 0%
DU-145 [4]
  Activity: 67.4%
DU-145 [5]
  Activity: 2.41%
DU-145 [6]
  Activity: 89.4%
DU-145 [7]
  Activity: 32.49%
DU-145 [8]
  fold change (FC): 2
A549
  GI50: 39.2 µM
DU-145 [9]
  Activity: 4.64%
DU-145 [10]
  Activity: 1.77%
MCF7
  GI50: > 100 µM
DU-145 [11]
  viability at 2 µM: 75.7%
DU-145 [12]
  Activity: 57.93%
DU-145 [13]
  Activity: 14.03%
DU-145 [14]
  Activity: 10.6%
DU-145 [15]
  Activity: 53.38%
DU-145 [16]
  Activity: 1.63%
DU-145 [17]
  inhibition: Active
DU-145 [18]
  Activity: 16.53%
DU-145 [19]
  Activity: 41.19%
DU-145 [20]
  Activity: 1.27%
DU-145 [21]
  fold change (FC): 2
Tubulin
  IC50: 2.16 µM
DU-145 [22]
  Activity: 0%
Tubulin (Homo sapiens) [23]
  inhibition: Active
DU-145 [24]
  Activity: Active
Tubulin (Homo sapiens) [25]
  inhibition: 64.3%
DU-145 [26]
  viability at 1 µM: 80.4%
DU-145 [27]
  Activity: 1.84%
DU-145 [28]
  Activity: 0%
DU-145 [29]
  Activity: 5.97%
DU-145 [30]
  Activity: 0%
DU-145 [1]
  GI50: 0.99 µM
DU-145 [31]
  Activity: 4.28%

## COc1ccc(Nc2ncccc2NC(=O)c2cccnc2Nc2cc(OC)c(OC)c(OC)c2)cc1
A549
  GI50: > 100 µM
MCF7
  GI50: > 100 µM
DU-145 [1]
  GI50: > 100 µM

## O=C(Nc1cccnc1Nc1ccccc1)c1cccnc1Nc1cc(C(F)(F)F)cc(C(F)(F)F)c1
A549
  GI50: 3.2 µM
MCF7
  GI50: 5.4 µM
DU-145 [1]
  GI50: 4.8 µM

## O=C(Nc1cccnc1Nc1ccc(F)cc1)c1cccnc1Nc1ccc(F)cc1
A549
  GI50: 15.2 µM
MCF7
  GI50: 16 µM
DU-145 [1]
  GI50: 8.4 µM

## COc1cc(Nc2ncccc2C(=O)Nc2cccnc2Nc2ccc(F)cc2)cc(OC)c1OC
A549
  GI50: > 100 µM
MCF7
  GI50: > 100 µM
DU-145 [1]
  GI50: 7 µM

## COc1cc(Nc2ncccc2C(=O)Nc2cccnc2Nc2ccc(Cl)cc2)cc(OC)c1OC
A549
  GI50: > 100 µM
MCF7
  GI50: > 100 µM
DU-145 [1]
  GI50: 10.5 µM

## O=C(Nc1cccnc1Nc1ccc(Cl)cc1)c1cccnc1Nc1cc(C(F)(F)F)cc(C(F)(F)F)c1
A549
  GI50: 3.9 µM
MCF7
  GI50: 10.5 µM
DU-145 [1]
  GI50: 3.1 µM

— ChEMBL document CHEMBL3351230, “Synthesis of 2-anilinopyridine dimers as microtubule targeting and apoptosis inducing agents” (Bioorg Med Chem, 2014)
